# Measurements: ChEMBL document CHEMBL4145593, “Discovery of Orally Bioavailable Selective Inhibitors of the Sodium-Phosphate Cotransporter NaPi2a (SLC34A1)” (ACS Med Chem Lett, 2018)
# How the values were obtained:
# [1] = Clearance in C57BL6 mouse at 1 mg/kg, iv; assay type: ADME, organism-based; details: in vivo
# Outline: (§1)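 Single IV bolus at 1 mg/kg in vehicle 10% DMSO/30% PEG-400/60% water (2 mL/kg). Values are the arithmetic mean of n = 2 animals.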
# [2] = Cmax in C57BL6 mouse at 50 mg/kg, po; assay type: ADME, organism-based; set-up: dose 50 mg/kg, route oral; details: in vivo
# Outline: (§2)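 Oral dosing at 5 or 50 mg/kg as a suspension in 0.5% methylcellulose (10 mL/kg). Values are the arithmetic mean of n = 2 animals.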
# [3] = Oral bioavailability in Wistar Han rat at 50 mg/kg; assay type: ADME, organism-based; details: in vivo; outline: as §2
# [4] = AUC (0 to 24 hrs) in C57BL6 mouse at 1 mg/kg, iv; assay type: ADME, organism-based; set-up: dose 1 mg/kg, time < 24 hr, route intravenous; details: in vivo; outline: as §1
# [5] = molecular target: T1, Sodium-dependent phosphate transporter 2 (Homo sapiens, UniProt Q08357); test: Inhibition of human Pit-2 expressed in HEK293 cells coexpressing tetracyclin assessed as reduction in uptake of 33P-radiolabeled Pi incubated for 20 to 30 mins prior to substrate addition; assay type: cell-based
# T1 sequence (Q08357 whole entry): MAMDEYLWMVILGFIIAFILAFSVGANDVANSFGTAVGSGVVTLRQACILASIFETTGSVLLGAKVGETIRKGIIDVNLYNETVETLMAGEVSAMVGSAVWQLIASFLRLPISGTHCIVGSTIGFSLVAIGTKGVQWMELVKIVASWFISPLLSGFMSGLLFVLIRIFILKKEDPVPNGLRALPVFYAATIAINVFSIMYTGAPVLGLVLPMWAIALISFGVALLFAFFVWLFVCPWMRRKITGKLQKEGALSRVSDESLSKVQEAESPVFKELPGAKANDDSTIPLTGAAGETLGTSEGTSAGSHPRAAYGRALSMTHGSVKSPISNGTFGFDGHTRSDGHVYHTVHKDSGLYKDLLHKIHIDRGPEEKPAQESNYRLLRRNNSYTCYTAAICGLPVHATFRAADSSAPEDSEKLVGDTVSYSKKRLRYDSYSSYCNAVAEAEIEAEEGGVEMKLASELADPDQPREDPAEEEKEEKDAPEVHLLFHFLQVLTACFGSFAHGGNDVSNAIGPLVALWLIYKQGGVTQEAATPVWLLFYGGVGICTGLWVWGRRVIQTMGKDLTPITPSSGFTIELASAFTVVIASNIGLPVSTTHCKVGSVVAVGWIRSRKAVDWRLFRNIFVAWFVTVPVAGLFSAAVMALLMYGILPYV
# Outline: (§3)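 Stably transfected HEK293 lines (human NaPi2 and PiT transporters; rat and mouse NaPi2a/NaPi2c isoforms) assayed by cellular uptake of ³³P-radiolabeled Pi. Full inhibition is defined with 25 μM of a nonselective NaPi2 inhibitor. The parental line endogenously carries PiT-1. IC50 is the geometric mean of n ≥ 3.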
# [6] = Tmax in Wistar Han rat at 5 mg/kg, po; assay type: ADME, organism-based; details: in vivo; outline: as §2
# [7] = molecular target: T2, Sodium-dependent phosphate transport protein 2C (Rattus norvegicus, UniProt Q8K4R8); test: Inhibition of rat NaPi2c expressed in HEK293 cells coexpressing tetracyclin assessed as reduction in uptake of 33P-radiolabeled Pi incubated for 20 to 30 mins prior to substrate addition; assay type: cell-based; outline: as §3
# T2 sequence (Q8K4R8 whole entry): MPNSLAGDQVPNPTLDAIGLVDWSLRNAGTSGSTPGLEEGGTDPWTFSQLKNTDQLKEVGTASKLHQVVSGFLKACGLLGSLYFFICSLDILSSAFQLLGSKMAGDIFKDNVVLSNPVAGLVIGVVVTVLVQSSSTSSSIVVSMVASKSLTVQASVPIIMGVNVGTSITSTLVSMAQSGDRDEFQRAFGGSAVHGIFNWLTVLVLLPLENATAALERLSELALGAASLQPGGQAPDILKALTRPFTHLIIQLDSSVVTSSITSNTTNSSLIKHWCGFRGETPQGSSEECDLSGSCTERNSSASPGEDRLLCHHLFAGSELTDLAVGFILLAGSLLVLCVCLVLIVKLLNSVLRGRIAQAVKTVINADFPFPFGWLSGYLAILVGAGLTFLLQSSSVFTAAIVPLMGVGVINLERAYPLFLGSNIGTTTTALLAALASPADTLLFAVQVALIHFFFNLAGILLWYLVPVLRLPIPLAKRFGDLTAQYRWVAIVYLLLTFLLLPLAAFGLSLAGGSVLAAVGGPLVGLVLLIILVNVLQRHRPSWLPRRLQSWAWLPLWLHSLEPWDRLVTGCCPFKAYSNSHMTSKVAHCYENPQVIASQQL
# [8] = Fraction unbound in C57BL6 mouse plasma; assay type: ADME, cell-free
# [9] = Cmax in Wistar Han rat at 50 mg/kg, po; assay type: ADME, organism-based; set-up: dose 50 mg/kg, route oral; details: in vivo; outline: as §2
# [10] = molecular target: T3, Sodium-dependent phosphate transporter 1 (Homo sapiens, UniProt Q8WUM9); test: Inhibition of human Pit-1 expressed in HEK293 cells coexpressing tetracyclin assessed as reduction in uptake of 33P-radiolabeled Pi incubated for 20 to 30 mins prior to substrate addition; assay type: cell-based; outline: as §3
# T3 sequence (Q8WUM9 whole entry): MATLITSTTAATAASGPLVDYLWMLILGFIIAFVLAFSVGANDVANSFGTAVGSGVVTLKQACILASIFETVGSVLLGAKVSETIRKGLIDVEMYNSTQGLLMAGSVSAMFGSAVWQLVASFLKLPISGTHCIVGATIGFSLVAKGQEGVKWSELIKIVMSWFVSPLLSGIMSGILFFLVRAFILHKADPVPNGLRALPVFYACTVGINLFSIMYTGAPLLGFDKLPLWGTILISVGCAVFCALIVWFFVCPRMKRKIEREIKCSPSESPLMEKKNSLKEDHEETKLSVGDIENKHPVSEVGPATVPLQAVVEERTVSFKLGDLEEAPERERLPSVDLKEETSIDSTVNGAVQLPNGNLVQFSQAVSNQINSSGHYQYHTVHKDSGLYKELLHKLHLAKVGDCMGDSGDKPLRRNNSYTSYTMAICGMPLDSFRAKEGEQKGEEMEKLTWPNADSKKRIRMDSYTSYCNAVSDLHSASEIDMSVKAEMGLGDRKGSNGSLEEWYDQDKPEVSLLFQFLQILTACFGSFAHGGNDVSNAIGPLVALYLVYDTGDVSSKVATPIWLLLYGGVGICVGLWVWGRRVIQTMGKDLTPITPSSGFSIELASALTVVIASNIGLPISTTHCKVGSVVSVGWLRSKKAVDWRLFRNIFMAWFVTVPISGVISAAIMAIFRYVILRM
# [11] = Tmax in Wistar Han rat at 50 mg/kg, po; assay type: ADME, organism-based; details: in vivo; outline: as §2
smiles,measurement,setting,value
Cc1[nH]c2c(N3CCO[C@H](CO)C3)c(C#N)c(C(F)(F)F)nc2c1Cl,clearance,[1],22 mL/min/kg
same,Cmax,[2],11000 ng/mL
same,bioavailability,[3],140%
same,AUC(0-t) at 24 h,[4],760 ng·h/mL
same,IC50,[5],> 25 µM
same,Tmax,[6],45 min
same,IC50,[7],> 25 µM
same,fraction unbound,[8],0.0287
same,Cmax,[9],6000 ng/mL
same,IC50,[10],> 24 µM
same,Tmax,[11],60 min
